Active and inactive are the calls of the source. The rule behind the calls is not given here.
Key:
Bacillus subtilis = experiment: Antimicrobial activity against Bacillus subtilis ATCC 6051 at 200 ug/disk; assay type: functional; settings: read-out: IZ
Procedure, shortened: (§1)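 Standard disk diffusion assay with 200 µg of compound applied per disk. Activity was read as the diameter (mm) of the zone of growth inhibition around the disk.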

Candida albicans = experiment: Antimicrobial activity against Candida albicans ATCC 90029 at 200 ug/disk; assay type: functional, organism-based; procedure, shortened: as §1
Staphylococcus aureus = experiment: Antimicrobial activity against Staphylococcus aureus ATCC 29213 at 200 ug/disk; assay type: functional; settings: read-out: IZ; procedure, shortened: as §1

Structure (SMILES) | zone of inhibition at 200 µg/disc (Bacillus subtilis) | Activity (Candida albicans) | zone of inhibition at 200 µg/disc (Staphylococcus aureus)
C=C(CO)[C@@]12O[C@@H]1[C@@]1(C)C(=C[C@H]2O)C=C[C@@H](O)[C@@H]1C [PHOMADECALIN D] | 9 mm | inactive | 8 mm
C=C(CO)[C@@]12O[C@@H]1[C@@]1(C)C(=C[C@H]2O)C=CC[C@@H]1C [PHOMADECALIN A] | 18 mm | inactive | 10 mm
C=C(CO)[C@@]12O[C@@H]1[C@@]1(C)C(=C[C@H]2O)C=CC(=O)[C@@H]1C [PHOMADECALIN C] | 12 mm |  | 
C=C(COC(C)=O)[C@@]12O[C@@H]1[C@@]1(C)C(=C[C@H]2O)C=C[C@@H](O)[C@@H]1C [PHOMADECALIN B] | 10 mm | inactive | 8 mm

Source: ChEMBL document CHEMBL1148107, “Phomadecalins A-D and phomapentenone A: new bioactive metabolites from Phoma sp. NRRL 25697, a fungal colonist of Hypoxylon stromata” (2002)
